In ChEMBL document CHEMBL1128425, “5-Methyl-1-(3-pyridylcarbamoyl)-1,2,3,5-tetrahydropyrrolo[2,3-f]indole: a novel 5-HT2C/5-HT2B receptor antagonist with improved affinity, selectivity, and oral activity” (J Med Chem, 1995):
pKi: −log10 of the molar value.

Experiments:
[1] = target: T1, Adrenergic receptor alpha-1 (Rattus norvegicus, UniProt P15823+P23944+P43140); test: Binding affinity against rat Alpha-1 adrenergic receptor; assay type: protein assay
T1 sequence (P15823 whole entry): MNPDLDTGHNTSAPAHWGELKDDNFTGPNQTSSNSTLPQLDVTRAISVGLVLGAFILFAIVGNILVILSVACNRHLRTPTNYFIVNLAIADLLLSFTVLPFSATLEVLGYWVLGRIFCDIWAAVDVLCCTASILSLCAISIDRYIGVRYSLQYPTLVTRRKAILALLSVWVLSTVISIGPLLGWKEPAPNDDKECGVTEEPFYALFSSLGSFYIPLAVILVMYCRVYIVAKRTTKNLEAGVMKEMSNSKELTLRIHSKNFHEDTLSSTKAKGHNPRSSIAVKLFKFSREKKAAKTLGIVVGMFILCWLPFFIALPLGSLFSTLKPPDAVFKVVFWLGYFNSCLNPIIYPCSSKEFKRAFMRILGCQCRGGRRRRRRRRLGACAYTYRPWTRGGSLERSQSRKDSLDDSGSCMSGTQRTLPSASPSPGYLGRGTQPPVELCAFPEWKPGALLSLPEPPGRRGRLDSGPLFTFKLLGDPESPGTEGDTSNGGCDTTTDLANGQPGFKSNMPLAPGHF
T1 sequence (P23944 whole entry): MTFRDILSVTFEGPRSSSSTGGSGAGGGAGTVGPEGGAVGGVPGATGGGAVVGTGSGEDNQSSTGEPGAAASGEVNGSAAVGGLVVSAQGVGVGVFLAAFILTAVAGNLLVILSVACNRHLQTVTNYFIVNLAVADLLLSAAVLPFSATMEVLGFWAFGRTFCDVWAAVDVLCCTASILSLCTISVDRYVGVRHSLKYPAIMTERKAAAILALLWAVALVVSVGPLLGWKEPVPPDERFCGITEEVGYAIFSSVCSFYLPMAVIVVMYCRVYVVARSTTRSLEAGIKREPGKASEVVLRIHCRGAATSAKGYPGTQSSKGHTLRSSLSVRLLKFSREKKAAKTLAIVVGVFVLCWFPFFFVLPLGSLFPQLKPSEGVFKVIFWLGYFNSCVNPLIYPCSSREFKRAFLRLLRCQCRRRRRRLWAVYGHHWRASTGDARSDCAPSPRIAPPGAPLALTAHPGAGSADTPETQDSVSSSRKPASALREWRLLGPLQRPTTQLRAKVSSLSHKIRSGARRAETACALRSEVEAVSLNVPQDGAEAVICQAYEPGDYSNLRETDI
T1 sequence (P43140 whole entry): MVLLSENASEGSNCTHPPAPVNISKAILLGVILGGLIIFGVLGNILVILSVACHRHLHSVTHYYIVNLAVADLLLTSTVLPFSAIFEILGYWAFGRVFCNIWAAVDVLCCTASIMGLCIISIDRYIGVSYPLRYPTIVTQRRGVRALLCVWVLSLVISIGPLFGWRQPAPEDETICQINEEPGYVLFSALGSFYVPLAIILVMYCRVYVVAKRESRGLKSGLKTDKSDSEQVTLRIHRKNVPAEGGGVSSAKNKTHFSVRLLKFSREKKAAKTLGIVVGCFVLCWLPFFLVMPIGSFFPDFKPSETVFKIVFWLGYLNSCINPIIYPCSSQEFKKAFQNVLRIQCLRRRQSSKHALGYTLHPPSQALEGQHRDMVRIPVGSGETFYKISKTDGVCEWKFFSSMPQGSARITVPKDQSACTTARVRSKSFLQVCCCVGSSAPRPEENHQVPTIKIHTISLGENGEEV

[2] = target: 5-hydroxytryptamine receptor 1D (Cavia porcellus, UniProt Q60484); test: Binding affinity against guinea pig 5-hydroxytryptamine 1D receptor
5-hydroxytryptamine receptor 1D, sequence (Q60484 whole entry): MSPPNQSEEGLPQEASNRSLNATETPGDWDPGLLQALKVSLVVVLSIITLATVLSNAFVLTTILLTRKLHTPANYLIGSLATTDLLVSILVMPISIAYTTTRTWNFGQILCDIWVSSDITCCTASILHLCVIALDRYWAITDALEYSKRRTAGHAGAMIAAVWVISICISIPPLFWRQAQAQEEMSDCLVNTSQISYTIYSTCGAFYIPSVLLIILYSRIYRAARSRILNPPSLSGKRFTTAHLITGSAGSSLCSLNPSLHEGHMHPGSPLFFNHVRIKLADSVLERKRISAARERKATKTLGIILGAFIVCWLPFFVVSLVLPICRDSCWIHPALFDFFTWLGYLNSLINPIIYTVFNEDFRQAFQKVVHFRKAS

[3] = target: T2, Adenosine receptor A1 (Rattus norvegicus, UniProt P25099); test: Binding affinity against rat Adenosine A1 receptor
T2 sequence (P25099 whole entry): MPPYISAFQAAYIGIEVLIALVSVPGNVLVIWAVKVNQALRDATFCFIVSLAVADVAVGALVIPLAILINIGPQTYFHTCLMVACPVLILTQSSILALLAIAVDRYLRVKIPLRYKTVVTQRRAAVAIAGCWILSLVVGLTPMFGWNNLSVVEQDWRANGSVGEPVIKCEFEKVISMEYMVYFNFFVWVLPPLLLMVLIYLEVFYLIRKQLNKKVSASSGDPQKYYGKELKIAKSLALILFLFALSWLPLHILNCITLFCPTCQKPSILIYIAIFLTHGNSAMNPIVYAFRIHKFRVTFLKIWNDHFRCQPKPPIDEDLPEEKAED

[4] = test system: Rattus norvegicus; test: In vivo potency to block hypolocomotion response to m-CPP in rat after oral administration; assay type: functional; details: read-out: ID50 (the source's name)
[5] = target: 5-hydroxytryptamine receptor 2A (Homo sapiens, UniProt P28223); test: Binding affinity against human 5-hydroxytryptamine 2A receptor expressed in 293 cells using [3H]ketanserin; assay type: cell-based, HEK293
5-hydroxytryptamine receptor 2A, sequence (P28223 whole entry): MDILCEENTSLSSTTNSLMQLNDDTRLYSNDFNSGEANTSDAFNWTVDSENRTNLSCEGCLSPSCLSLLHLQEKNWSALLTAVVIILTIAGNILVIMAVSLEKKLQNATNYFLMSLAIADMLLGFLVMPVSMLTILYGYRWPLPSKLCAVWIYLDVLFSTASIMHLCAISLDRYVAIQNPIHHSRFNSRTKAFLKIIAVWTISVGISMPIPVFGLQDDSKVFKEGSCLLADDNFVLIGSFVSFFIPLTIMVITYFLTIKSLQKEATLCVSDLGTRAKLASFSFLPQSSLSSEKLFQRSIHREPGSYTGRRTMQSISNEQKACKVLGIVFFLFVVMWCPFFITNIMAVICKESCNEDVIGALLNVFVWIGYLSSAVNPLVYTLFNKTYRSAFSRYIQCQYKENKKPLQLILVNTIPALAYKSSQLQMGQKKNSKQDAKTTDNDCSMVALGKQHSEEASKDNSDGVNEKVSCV
In short: (§1)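 Radioligand binding at cloned human receptors expressed in 293 cells: [³H]ketanserin for 5-HT2A, [³H]mesulergine for 5-HT2C. Values are means ± SEM of n ≥ 3 determinations.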

[6] = target: Histamine H1 receptor (Cavia porcellus, UniProt P31389); test: Binding affinity against guinea pig H1 receptor
Histamine H1 receptor, sequence (P31389 whole entry): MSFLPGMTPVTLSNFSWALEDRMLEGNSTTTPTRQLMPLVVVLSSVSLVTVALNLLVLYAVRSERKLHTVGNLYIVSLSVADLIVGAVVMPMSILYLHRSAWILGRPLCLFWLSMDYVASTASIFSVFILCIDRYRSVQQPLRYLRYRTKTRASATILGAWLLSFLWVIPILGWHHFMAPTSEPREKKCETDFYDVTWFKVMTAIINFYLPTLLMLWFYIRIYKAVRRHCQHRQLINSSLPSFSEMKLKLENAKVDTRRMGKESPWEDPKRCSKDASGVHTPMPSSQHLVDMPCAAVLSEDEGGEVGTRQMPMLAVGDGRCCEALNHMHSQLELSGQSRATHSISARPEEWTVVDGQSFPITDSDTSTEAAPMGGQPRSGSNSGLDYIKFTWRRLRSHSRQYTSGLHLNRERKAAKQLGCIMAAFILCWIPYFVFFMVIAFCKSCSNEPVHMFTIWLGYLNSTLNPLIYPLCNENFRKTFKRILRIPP

[7] = target: 5-hydroxytryptamine receptor 1E (Homo sapiens, UniProt P28566); test: Binding affinity against human 5-hydroxytryptamine 1E receptor expressed in CHO cells; assay type: cell-based
5-hydroxytryptamine receptor 1E, sequence (P28566 whole entry): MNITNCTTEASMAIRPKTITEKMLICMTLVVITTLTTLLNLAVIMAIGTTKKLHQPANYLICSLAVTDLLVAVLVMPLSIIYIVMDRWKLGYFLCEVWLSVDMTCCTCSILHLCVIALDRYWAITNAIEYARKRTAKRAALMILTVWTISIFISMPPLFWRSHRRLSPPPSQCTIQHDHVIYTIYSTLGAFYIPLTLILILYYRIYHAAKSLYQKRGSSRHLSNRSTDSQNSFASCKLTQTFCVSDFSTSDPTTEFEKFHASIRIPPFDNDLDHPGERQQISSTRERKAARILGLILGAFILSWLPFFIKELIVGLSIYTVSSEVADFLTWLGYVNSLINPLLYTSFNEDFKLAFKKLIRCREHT
In short: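 Displacement binding at cloned human 5-HT1E receptors expressed in CHO cells, using [³H]-5-HT as radioligand.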

[8] = target: T3, Serotonin 3 (5-HT3) receptor (Rattus norvegicus, UniProt P35563+Q9JJ16); test: Binding affinity against rat 5-hydroxytryptamine 3 receptor; assay type: protein-complex assay
T3 sequence (P35563 whole entry): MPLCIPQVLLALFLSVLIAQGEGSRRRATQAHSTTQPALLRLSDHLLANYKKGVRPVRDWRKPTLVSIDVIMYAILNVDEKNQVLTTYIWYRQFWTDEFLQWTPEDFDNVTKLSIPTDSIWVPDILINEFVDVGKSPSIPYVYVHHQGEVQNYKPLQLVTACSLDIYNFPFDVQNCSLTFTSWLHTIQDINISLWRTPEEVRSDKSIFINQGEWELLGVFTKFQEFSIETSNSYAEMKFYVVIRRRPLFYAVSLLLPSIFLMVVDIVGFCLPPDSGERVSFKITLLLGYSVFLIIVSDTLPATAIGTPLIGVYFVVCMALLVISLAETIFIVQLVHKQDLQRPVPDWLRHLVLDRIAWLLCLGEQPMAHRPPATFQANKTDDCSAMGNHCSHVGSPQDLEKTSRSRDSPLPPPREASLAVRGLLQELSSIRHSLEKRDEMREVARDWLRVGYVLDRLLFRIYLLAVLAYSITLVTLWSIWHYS
T3 sequence (Q9JJ16 whole entry): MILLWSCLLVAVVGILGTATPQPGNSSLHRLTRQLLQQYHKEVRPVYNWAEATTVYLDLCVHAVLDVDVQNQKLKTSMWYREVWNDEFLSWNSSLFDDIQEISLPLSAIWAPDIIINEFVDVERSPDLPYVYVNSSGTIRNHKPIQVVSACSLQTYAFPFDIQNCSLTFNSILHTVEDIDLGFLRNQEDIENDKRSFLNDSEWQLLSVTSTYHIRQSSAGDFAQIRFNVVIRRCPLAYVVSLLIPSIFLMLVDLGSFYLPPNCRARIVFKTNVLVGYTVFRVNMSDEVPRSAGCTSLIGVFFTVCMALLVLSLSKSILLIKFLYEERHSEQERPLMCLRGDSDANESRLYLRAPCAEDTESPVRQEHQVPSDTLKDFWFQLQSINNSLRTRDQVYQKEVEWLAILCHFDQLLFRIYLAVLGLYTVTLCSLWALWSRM

[9] = target: 5-hydroxytryptamine receptor 4 (Rattus norvegicus, UniProt Q62758); test: Binding affinity against rat 5-hydroxytryptamine 4 receptor
5-hydroxytryptamine receptor 4, sequence (Q62758 whole entry): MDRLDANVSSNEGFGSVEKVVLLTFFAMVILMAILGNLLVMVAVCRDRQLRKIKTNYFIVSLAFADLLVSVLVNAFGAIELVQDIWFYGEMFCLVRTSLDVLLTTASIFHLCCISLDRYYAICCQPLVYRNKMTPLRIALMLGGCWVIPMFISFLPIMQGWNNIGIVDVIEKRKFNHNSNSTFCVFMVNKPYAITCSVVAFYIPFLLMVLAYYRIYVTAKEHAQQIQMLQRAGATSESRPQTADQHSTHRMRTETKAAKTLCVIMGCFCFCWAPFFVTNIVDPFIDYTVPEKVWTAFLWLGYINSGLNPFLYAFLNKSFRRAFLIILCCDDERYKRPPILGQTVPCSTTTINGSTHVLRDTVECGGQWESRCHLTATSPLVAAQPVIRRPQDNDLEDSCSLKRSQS

[10] = target: T4, 5-hydroxytryptamine receptor 1A (Rattus norvegicus, UniProt P19327); test: Binding affinity against rat 5-hydroxytryptamine 1A receptor
T4 sequence (P19327 whole entry): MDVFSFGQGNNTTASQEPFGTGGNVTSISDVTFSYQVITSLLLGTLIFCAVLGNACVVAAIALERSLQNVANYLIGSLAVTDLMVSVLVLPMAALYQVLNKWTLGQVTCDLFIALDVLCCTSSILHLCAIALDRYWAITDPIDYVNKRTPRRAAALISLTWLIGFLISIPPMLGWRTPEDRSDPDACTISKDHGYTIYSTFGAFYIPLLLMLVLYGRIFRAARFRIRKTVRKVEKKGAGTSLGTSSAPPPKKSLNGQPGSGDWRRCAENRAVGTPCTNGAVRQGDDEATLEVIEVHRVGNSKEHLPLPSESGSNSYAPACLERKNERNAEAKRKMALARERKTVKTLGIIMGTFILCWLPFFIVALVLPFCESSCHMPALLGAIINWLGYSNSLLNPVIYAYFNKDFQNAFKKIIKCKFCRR

[11] = target: D(2) dopamine receptor (Homo sapiens, UniProt P14416); test: Binding affinity against human Dopamine receptor D2 expressed in CHO cells using [125I]iodosulpiride; assay type: cell-based
D(2) dopamine receptor, sequence (P14416 whole entry): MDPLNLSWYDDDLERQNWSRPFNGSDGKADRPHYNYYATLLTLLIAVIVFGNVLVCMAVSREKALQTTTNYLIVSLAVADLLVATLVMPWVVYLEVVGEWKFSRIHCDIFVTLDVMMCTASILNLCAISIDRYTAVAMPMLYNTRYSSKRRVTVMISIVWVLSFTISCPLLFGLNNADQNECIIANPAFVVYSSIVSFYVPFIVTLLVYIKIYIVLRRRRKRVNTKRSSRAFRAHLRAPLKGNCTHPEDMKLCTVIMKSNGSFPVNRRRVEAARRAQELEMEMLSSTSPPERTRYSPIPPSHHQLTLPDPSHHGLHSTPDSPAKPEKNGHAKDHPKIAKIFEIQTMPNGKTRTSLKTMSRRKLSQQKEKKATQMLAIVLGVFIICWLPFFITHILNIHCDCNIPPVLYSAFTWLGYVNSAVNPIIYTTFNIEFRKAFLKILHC

[12] = target: 5-hydroxytryptamine receptor 2B (Rattus norvegicus, UniProt P30994); test: Inhibitory potency against rat stomach fundus 5-hydroxytryptamine 2B receptor; assay type: tissue-based; details: read-out: pA2 (converted)
5-hydroxytryptamine receptor 2B, sequence (P30994 whole entry): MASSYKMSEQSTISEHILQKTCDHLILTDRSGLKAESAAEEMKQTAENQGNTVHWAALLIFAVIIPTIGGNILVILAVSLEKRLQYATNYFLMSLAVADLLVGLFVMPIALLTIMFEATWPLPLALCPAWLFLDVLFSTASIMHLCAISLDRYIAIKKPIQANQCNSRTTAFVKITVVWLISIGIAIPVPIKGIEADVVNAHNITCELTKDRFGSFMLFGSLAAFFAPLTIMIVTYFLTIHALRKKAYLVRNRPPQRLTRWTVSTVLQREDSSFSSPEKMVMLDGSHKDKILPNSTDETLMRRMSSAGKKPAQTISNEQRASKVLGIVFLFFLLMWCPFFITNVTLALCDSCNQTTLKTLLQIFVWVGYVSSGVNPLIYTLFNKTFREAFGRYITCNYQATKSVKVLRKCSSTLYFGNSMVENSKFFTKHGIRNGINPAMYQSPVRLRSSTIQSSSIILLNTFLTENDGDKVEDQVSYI
In short: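 Functional antagonism in isolated rat stomach fundus, with contraction evoked by 5-HT as the agonist. Values are means ± SEM of n ≥ 3 determinations.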

[13] = target: D(3) dopamine receptor (Homo sapiens, UniProt P35462); test: Binding affinity human Dopamine receptor D3 expressed in CHO cells using [125I]iodosulpiride; assay type: cell-based
D(3) dopamine receptor, sequence (P35462 whole entry): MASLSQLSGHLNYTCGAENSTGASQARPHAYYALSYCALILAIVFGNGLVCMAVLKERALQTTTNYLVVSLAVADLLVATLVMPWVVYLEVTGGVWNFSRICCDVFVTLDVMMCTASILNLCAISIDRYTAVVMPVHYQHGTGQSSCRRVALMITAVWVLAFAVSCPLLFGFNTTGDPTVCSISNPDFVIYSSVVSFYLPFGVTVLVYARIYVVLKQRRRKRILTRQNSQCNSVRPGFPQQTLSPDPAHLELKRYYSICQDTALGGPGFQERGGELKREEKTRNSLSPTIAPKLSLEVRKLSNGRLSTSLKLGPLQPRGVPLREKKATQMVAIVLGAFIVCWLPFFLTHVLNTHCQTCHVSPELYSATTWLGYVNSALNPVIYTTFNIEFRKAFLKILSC

[14] = target: T5, 5-hydroxytryptamine receptor 2C (Homo sapiens, UniProt P28335); test: (§2) Binding affinity against human 5-hydroxytryptamine 2C receptor expressed in 293 cells using [3H]mesulergine; assay type: cell-based, HEK293; in short: as §1
T5 sequence (P28335 whole entry): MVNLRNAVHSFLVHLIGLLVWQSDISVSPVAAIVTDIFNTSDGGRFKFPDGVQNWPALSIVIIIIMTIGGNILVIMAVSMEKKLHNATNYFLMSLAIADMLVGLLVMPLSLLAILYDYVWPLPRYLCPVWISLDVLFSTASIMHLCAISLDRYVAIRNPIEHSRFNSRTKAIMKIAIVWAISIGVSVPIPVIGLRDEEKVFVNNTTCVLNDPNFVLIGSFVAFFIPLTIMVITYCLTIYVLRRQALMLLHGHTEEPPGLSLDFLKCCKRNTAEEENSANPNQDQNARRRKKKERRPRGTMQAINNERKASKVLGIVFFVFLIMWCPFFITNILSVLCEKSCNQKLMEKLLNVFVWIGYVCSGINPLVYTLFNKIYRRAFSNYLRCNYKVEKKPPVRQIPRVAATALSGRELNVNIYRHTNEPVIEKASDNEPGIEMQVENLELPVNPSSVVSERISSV

[15] = target: T5, 5-hydroxytryptamine receptor 2C; test: as §2; assay type: cell-based, HEK293; remark: listed apart in the source
In short: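 Radioligand binding to cloned human receptor in 293 cells with [3H]mesulergine; values are means ± SEM of at least 3 determinations.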

SMILES	ED50 [4] [mg/kg]	pKi [5]	Kb [12] [µM]	pKi [14]	also measured
Cn1ccc2cc3c(cc21)CCN3C(=O)Nc1cccnc1	5.5	5.79	0.00331		Log Ki [1]: > -5; pKi [2]: < 6.00; pKi [3]: < 4.30; pKi [6]: < 5.00; pKi [7]: < 5.30; pKi [8]: < 5.00; pKi [9]: 5.30; pKi [10]: < 5.00; pKi [11]: < 5.00; pKi [13]: < 5.00
Cn1ccc2c3c(ccc21)N(C(=O)Nc1cccnc1)CC3		5.54	0.0178	7.18	
Cl.Cn1ccc2cc(NC(=O)Nc3cccnc3)ccc21	19.2		0.0398		pKi [15]: 6.86
Cn1ccc2cc3c(cc21)CCCN3C(=O)Nc1cccnc1		< 5.20	0.0537	5.39	
Cn1ccc2c3c(ccc21)N(C(=O)Nc1cccnc1)CCC3		< 5.20	0.0603	< 5.20	
